From PubChem BioAssay AID540337 (Southern Research Specialized Biocontainment Screening …, 2011)
The source made the active and inactive calls.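 How the source made its calls: active means at least 50% inhibition of virus-induced cell damage; inactive means the rest.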

These compounds were tested on HEp-2 RSV Long CPE inhibition, luminescence (assay: RSV-induced cytopathic effect inhibitors, dose response, cell-based, synthesized compounds, set 12, CPE (AID 540337)).
In short: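 test system = RSV Long-infected HEp-2 cells | read-out basis = % CPE inhibition scaled to virus-only and uninfected wells, IC50 | compound = 50–0.39 µM, 2-fold steps, 0.5% DMSO | repeats = triplicate | control set = cell-only and virus-only wells | also added = RSV Long, MOI 0.45 | schedule = 6 d at 37 °C | technique = luminescence-based measure of virus-induced cytopathic effect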

Row | SMILES | IC50
1 | COCCCNC(=O)c1ccc(Cn2c(=O)c3ccccc3n(CCc3ccc(C)cc3)c2=O)cc1 | > 50 µM (inactive)
2 | COCCCNC(=O)c1ccc(Cn2c(=O)c3ccccc3n(Cc3ccc(C)cc3)c2=O)cc1 | 2.5 µM
3 | COCCCNC(=O)c1ccc(Cn2c(=O)c3ccccc3n(CC3CCCCC3)c2=O)cc1 | > 50 µM (inactive)
4 | COCCCNC(=O)c1ccc(Cn2c(=O)c3ccccc3n(Cc3ccccn3)c2=O)cc1 | > 50 µM (inactive)
5 | COCCCNC(=O)c1ccc(Cn2c(=O)c3ccccc3n(CCc3ccc(Br)cc3)c2=O)cc1 | > 50 µM (inactive)
6 | COCCCNC(=O)c1ccc(Cn2c(=O)c3ccccc3n(CCc3ccc(C(F)(F)F)cc3)c2=O)cc1 | > 50 µM (inactive)
7 | COCCCNC(=O)c1ccc(Cn2c(=O)c3ccccc3n(Cc3cccnc3)c2=O)cc1 | > 50 µM (inactive)
